The results in this text go back to ChEMBL document CHEMBL4251693, “Indolylmaleimide Derivative IM-17 Shows Cardioprotective Effects in Ischemia-Reperfusion Injury” (ACS Med Chem Lett, 2018).

The test system of data set [1] is Jurkat. Briefly: Cytoprotective activity against FasL-induced necroptosis in human Jurkat cells assessed as increase in cell viability at 10 uM incubated for 1 hr followed by FasL stimulation measured after 20 hrs by phase contrast microscopy. It is filed as functional, cell-based. The method, boiled down:
(§1)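 Jurkat necroptosis induced with FasL (100 ng/mL, 20 h) together with Z-VAD (100 μM) or cycloheximide (5 μM). Test agents were run at 10 μM alongside a necroptosis inhibitor at 30 μM. Viability read by AlamarBlue; morphology examined by phase-contrast imaging.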

Data set [2] is described as follows: Solubility of the compound in water. It is filed as physicochemical. The following applies: buffer.
For data set [3], the system named is HL-60. In words: Cytoprotective activity against H2O2-induced necrosis in human HL60 cells assessed as increase in cell viability at 10 uM incubated for 1 hr followed by H2O2 stimulation measured after 3 hrs by Alamar blue assay. It is filed as functional, cell-based. The method, boiled down:
(§2)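 HL-60 cells given a death inducer with or without test agent (10 μM) or Z-VAD (100 μM). Inducers were actinomycin D 1 μM for 6 h, camptothecin 1 μM for 6 h, etoposide 100 μM for 4 h, FasL 100 ng/mL for 18 h, H2O2 100 μM for 3 h, and TBHP 30 μM for 3 h. Viability read by AlamarBlue.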

Data set [4] has as its system H9c2. Briefly: Cytoprotective activity against TBHP-induced necrosis in rat H9c2 cells incubated for 4 hrs by LDH release assay. It counts as functional, cell-based. The following applies: H9c2, 4 h. The method, boiled down:
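Rat cardiomyoblast H9c2 cells treated with TBHP (300 μM) with or without test compound; necrotic cell death quantified by LDH release assay.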

Data set [5] has as its system HL-60. In words: Cytoprotective activity against H2O2-induced necrosis in human HL60 cells incubated for 1 hr followed by H2O2 stimulation by LDH release assay. It is filed as functional, cell-based. The note with it: HL-60, 1 h. The method, boiled down: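 Necrosis of HL-60 cells induced by H2O2 and quantified as lactate dehydrogenase release from the cytosol; IC50 derived.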

The test system of data set [6] is HL-60. Briefly: Cytoprotective activity against H2O2-induced apoptosis in human HL60 cells assessed as increase in cell viability at 10 uM incubated for 1 hr followed by H2O2 stimulation measured after 4 hrs in presence of caspase inhibitor Z-VAD by phase contrast microscopy. It is filed as functional, cell-based. The method, boiled down:
(§3)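 HL-60 cells exposed to low-level H2O2 (30 μM, 4 h) with or without test agent (10 μM) or Z-VAD (100 μM). Viability read by AlamarBlue; morphology by phase-contrast imaging.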

Data set [7] relates to Jurkat. Briefly: Cytoprotective activity against FasL-induced apoptosis in human Jurkat cells assessed as increase in cell viability at 10 uM incubated for 1 hr followed by FasL stimulation measured after 18 hrs by Alamar blue assay. It counts as functional, cell-based. The method, boiled down:
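Jurkat cells exposed to FasL (100 ng/mL, 18 h) with or without test agent (10 μM) or Z-VAD (100 μM). Viability measured by AlamarBlue and morphology by phase-contrast imaging.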

Data set [8] relates to Jurkat. Briefly: Cytoprotective activity against CHX-induced necroptosis in human Jurkat cells assessed as increase in cell viability at 10 uM incubated for 1 hr followed by CHX stimulation by phase contrast microscopy. It counts as functional, cell-based. The method, boiled down: as §1
In data set [9] the test system is Jurkat. Briefly: Cytoprotective activity against Z-VAD-induced necroptosis in human Jurkat cells assessed as increase in cell viability at 10 uM incubated for 1 hr followed by Z-VAD stimulation by phase contrast microscopy. It counts as functional, cell-based. The method, boiled down: as §1
In data set [10] the test system is HL-60. In words: Cytoprotective activity against H2O2-induced necrosis in human HL60 cells assessed as increase in cell viability at 10 uM incubated for 1 hr followed by H2O2 stimulation measured after 4 hrs by phase contrast microscopy. It counts as functional, cell-based. The method in brief:
as §3

Data set [11] relates to Jurkat. In words: Cytoprotective activity against Z-VAD-induced necroptosis in human Jurkat cells assessed as increase in cell viability at 10 uM incubated for 1 hr followed by Z-VAD stimulation by Alamar blue assay. It counts as functional, cell-based. The method in brief: as §1
Data set [12] concerns HL-60. In words: Cytoprotective activity against camptothecin-induced apoptosis in human HL60 cells assessed as increase in cell viability at 10 uM incubated for 1 hr followed by camptothecin stimulation measured after 6 hrs by Alamar blue assay. It is filed as functional, cell-based. The method in brief: as §2
In data set [13] the test system is HL-60. Briefly: Cytoprotective activity against TBHP-induced necrosis in human HL60 cells assessed as increase in cell viability at 10 uM incubated for 1 hr followed by TBHP stimulation measured after 3 hrs by Alamar blue assay. It is filed as functional, cell-based. The method, boiled down: as §2
Data set [14] concerns HL-60. Briefly: Cytoprotective activity against H2O2-induced necrosis in human HL60 cells assessed as increase in cell viability at 10 uM incubated for 1 hr followed by H2O2 stimulation measured after 4 hrs in presence of caspase inhibitor Z-VAD by phase contrast microscopy. It counts as functional, cell-based. The method, boiled down: as §3
Data set [15] deals with HL-60. Briefly: Cytoprotective activity against H2O2-induced apoptosis in human HL60 cells assessed as increase in cell viability at 10 uM incubated for 1 hr followed by H2O2 stimulation measured after 4 hrs in presence of caspase inhibitor Z-VAD by Alamar blue assay. It is filed as functional, cell-based. The method in brief:
as §3

Data set [16] can be described thus: Stability in rat liver S9 fraction at 5 uM after 30 mins by HPLC method. The note with it: s9, 0.5 h. It is filed as ADME, subcellular.
Data set [17] relates to Jurkat. Briefly: Cytoprotective activity against CHX-induced necroptosis in human Jurkat cells assessed as increase in cell viability at 10 uM incubated for 1 hr followed by CHX stimulation by Alamar blue assay. It is filed as functional, cell-based. The method in brief:
as §1

In data set [18] the test system is HL-60. Briefly: Cytoprotective activity against etoposide-induced apoptosis in human HL60 cells assessed as increase in cell viability at 10 uM incubated for 1 hr followed by etoposide stimulation measured after 4 hrs by Alamar blue assay. It is filed as functional, cell-based. The method in brief:
as §2

Data set [19] relates to HL-60. Briefly: Cytoprotective activity against Fas ligand-induced apoptosis in human HL60 cells assessed as increase in cell viability at 10 uM incubated for 1 hr followed by Fas ligand stimulation measured after 18 hrs by Alamar blue assay. It counts as functional, cell-based. The method, boiled down:
as §2

In data set [20] the test system is H9c2. In words: Cytotoxicity against rat H9c2 cells at 30 uM. It is filed as cell-based. The note with it: h9c2, 30 µM.
In data set [21] the test system is HL-60. Briefly: Cytoprotective activity against H2O2-induced necrosis in human HL60 cells assessed as increase in cell viability at 10 uM incubated for 1 hr followed by H2O2 stimulation measured after 4 hrs by Alamar blue assay. It counts as functional, cell-based. The method, boiled down:
as §3

Data set [22] deals with HL-60. In words: Cytoprotective activity against H2O2-induced necrosis in human HL60 cells assessed as increase in cell viability at 10 uM incubated for 1 hr followed by H2O2 stimulation measured after 4 hrs in presence of caspase inhibitor Z-VAD by Alamar blue assay. It counts as functional, cell-based. The method in brief: as §3
The test system of data set [23] is Jurkat. Briefly: Cytoprotective activity against FasL-induced necroptosis in human Jurkat cells assessed as increase in cell viability at 10 uM incubated for 1 hr followed by FasL stimulation measured after 20 hrs by Alamar blue assay. It is filed as functional, cell-based. The method in brief: as §1
The test system of data set [24] is HL-60. Briefly: Cytoprotective activity against actinomycin D-induced apoptosis in human HL60 cells assessed as increase in cell viability at 10 uM incubated for 1 hr followed by actinomycin D stimulation measured after 6 hrs by Alamar blue assay. It is filed as functional, cell-based. The method in brief: as §2

Molecules are shown by their SMILES. Active and inactive are the calls of the source. The calls are words filed in the database; no cut-off is given here.

As to `CCCCCNC1=C(c2cn(C)c3ccccc23)C(=O)N(C)C1=O`, the result in data set [1], in [7], in [8], in data set [9], in [11] and in data set [12] was inactive. The result in [17], in [18], in [19], in data set [23] and in [24] was inactive. For the same molecule, in data set [2], the solubility entry is reported as “Insoluble”. In addition, the result in [3], in data set [6], in data set [10], in [13], in [14] and in data set [15] was Active. The outcome in [21] and in data set [22] was Active. The results for the IC50 in data set [4] and in data set [5] were 3900 nM and 250 nM, respectively. In addition, in data set [16], the Stability entry was “Unstable”. Further, in data set [20], the Activity entry is on record as “Non-Toxic”.
